Compound activity (PubChem)
PPC-1+TRAIL kill: compounds killing PPC-1 cancer cells with TRAIL present (potentiator screen, no TRAIL-free arm) | PPC-1 cells + TRAIL, ATPLite viability luminescence | cell killing (% activity), % at 4 µM or 5 µM | 220,000 compounds, 0.41% hits;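 active = cell killing above 50% in the first pass at 4 µM, then a duplicate retest at 5 µM averaging 50% or more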
FLuc inh counter: inhibits firefly luciferase, flagging false hits in luciferase inhibition screens; inhibition, % at 10 µM; ATPLite firefly luciferase biochemical luminescence, 10 min; 200,000 compounds, 1.5% hits; P08659;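 active = inhibition above about 50% when tested at 10 µM, limit read from the data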
Target sequence (P08659 whole entry, looked up): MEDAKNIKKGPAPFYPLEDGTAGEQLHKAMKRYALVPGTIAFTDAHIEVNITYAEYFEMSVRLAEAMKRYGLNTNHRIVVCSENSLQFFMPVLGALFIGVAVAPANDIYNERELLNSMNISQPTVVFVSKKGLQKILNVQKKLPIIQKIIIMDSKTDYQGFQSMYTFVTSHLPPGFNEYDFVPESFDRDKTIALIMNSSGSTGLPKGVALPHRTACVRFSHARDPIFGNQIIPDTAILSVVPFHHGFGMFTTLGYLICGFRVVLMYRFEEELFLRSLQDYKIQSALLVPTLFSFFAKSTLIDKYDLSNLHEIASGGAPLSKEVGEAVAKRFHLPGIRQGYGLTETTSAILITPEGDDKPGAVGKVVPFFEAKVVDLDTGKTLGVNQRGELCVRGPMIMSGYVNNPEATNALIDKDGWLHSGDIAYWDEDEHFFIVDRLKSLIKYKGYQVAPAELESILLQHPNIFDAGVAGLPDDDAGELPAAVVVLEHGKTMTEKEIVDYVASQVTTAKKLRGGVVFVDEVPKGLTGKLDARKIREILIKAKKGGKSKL
APP 5'UTR act: APP 5'UTR luciferase reporter activation | 190,000 compounds, 1% hits | SH-SY5Y APP 5'UTR luciferase reporter, luminescence; zero percent = DMSO vehicle wells | activation, % at 2 µM | AID 1276;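 active = activation above a set limit, based on mean plus 3 SD of controls, cut at about 140% in these data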
NF-kB neuron act: raises NF-kB expression in human neuronal cells; NF-kB reporter expression; active compounds read high; fold change at 12.5 µM; 190,000 compounds, 1.6% hits; in the data active = fold change above about 3.3
FLuc act counter: firefly luciferase counter-screen for stimulation assays; P08659; 200,000 tested, under 10 active; activation factor at 10 µM; ATPlite luciferase biochemical, luminescence, 10 min; 0 = ATP-free wells, 1 = DMSO control; AID 1027;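 active = luciferase activation factor, scaled between plate controls, of at least 2 with compound at 10 µM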
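Assay system: Luciferase/luciferin detection reagent, cell-free biochemical luciferase assay / Also added: ATP substrate / Schedule: 10 min at ambient temperature / Measured by: luminescence measurement of luciferase light output / Benchmarks: low control with PBS replacing ATP, high control enzyme plus ATP without compound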
C8 TRAIL sens: caspase-8 TRAIL sensitization; NB7+C8 cells + TRAIL, ATPlite viability luminescence; inhibition (viability loss, TRAIL sensitization), % at 10 µM; 360,000 compounds, 1% hits;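 active = compounds causing at least 50% loss of cell viability in the single-dose screen, relative to plate controls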
Of the large screens only hits and unclear results are named; the others gave an inactive call. The list is not random: actives were taken first. Their share in the collection is about 2.2%.

O=C(/C=C/c1ccco1)Nc1scc(-c2ccccc2)c1C(=O)O	C8 TRAIL sens 54.3 (no result: FLuc inh counter, APP 5'UTR act, NF-kB neuron act, FLuc act counter)
CC(C)(C)C(=O)Nc1nc(=S)ss1	none (no result: APP 5'UTR act)
Clc1ccc(-c2cn3c(n2)-c2ccccc2C3)cc1Cl	FLuc inh counter 65.7, APP 5'UTR act 165.6, NF-kB neuron act 9.67
Nc1nc(N)c2cc([N+](=O)[O-])ccc2n1	none (no result: PPC-1+TRAIL kill, FLuc inh counter, APP 5'UTR act, NF-kB neuron act, FLuc act counter)
Cn1cc(Cc2ccc(C(=O)NCc3ccccc3)cn2)c2ccccc21	none (no result: PPC-1+TRAIL kill, FLuc inh counter, APP 5'UTR act, NF-kB neuron act, FLuc act counter)
Nc1c(C(=O)Nc2nc3ccccc3s2)sc2nc(-c3cccs3)ccc12	C8 TRAIL sens 96
NC(Cc1ccc(C(F)(F)F)cc1)c1csc(Nc2nncc3ccccc23)n1 (stereo unspecified)	C8 TRAIL sens 69 (no result: PPC-1+TRAIL kill, FLuc inh counter, APP 5'UTR act, NF-kB neuron act, FLuc act counter)
Cc1ccc(C(=O)O/N=C(\N)c2nonc2N)cc1	FLuc inh counter 83.6
Cc1ccc2c(c1)C(=O)C(=O)N2CCOc1ccccc1	NF-kB neuron act 3.6
CCCCC1C(=O)N(c2ccccc2)N(c2ccc(O)cc2)C1=O (stereo unspecified)	C8 TRAIL sens 57.1 (no result: PPC-1+TRAIL kill, FLuc inh counter, APP 5'UTR act, NF-kB neuron act, FLuc act counter)
COc1ccccc1CN1CCN(Cc2nc(-c3cccs3)no2)CC1	none
NC(COCc1ccccc1)c1csc(Nc2nncc3ccccc23)n1 (stereo unspecified)	none (no result: PPC-1+TRAIL kill, FLuc inh counter, APP 5'UTR act, NF-kB neuron act, FLuc act counter)
CCOC(=S)SCC(=O)Nc1nc(-c2ccc(Br)cc2)cs1	NF-kB neuron act 4.59
O=C1C(Cl)=C(Nc2ccccc2)C(=O)c2ccccc21	C8 TRAIL sens 88.2
OC[C@H]1O[C@@H](n2cnc3c(Nc4ccccc4)ncnc32)[C@H](O)[C@@H]1O	none
COc1ccc(-[n+]2c(C)cc(/C=C3\Sc4ccccc4N3C)cc2C)cc1	NF-kB neuron act 5.4
Cc1c(C(=O)NCCCN2CCOCC2)oc2ccc(S(=O)(=O)N3CCOCC3)cc12	none
C=CCNC(=S)N1CCN(Cc2ccc3c(c2)OCO3)CC1	none (no result: PPC-1+TRAIL kill, FLuc inh counter, APP 5'UTR act, NF-kB neuron act, FLuc act counter)
O=C(Cc1cccc(NC(=O)C2CCCN(C(=O)CCc3ccccc3)C2)c1)Nc1cccc(C(=O)N2CCCC2)c1 (stereo unspecified)	none (no result: PPC-1+TRAIL kill, FLuc inh counter, APP 5'UTR act, NF-kB neuron act, FLuc act counter)
O=C(Nc1ccccc1O)c1c(O)c2c([nH]c1=O)CCCC2	NF-kB neuron act 4.49
CCN1C(=O)[C@H]2[C@H]3CN=C(SCc4ccc(Cl)cc4)N3[C@@](C)(C(=O)OC)[C@H]2C1=O	none (no result: PPC-1+TRAIL kill, FLuc inh counter, APP 5'UTR act, NF-kB neuron act, FLuc act counter)
Clc1cccc(-c2nnc(-c3ccccc3)o2)c1	FLuc inh counter 72.6, APP 5'UTR act 136.5, NF-kB neuron act 8.8
Cc1nn(C)cc1S(=O)(=O)Nc1ncccn1	none (no result: PPC-1+TRAIL kill, FLuc inh counter, APP 5'UTR act, NF-kB neuron act, FLuc act counter)
COC(=O)[C@]12CCCCC=C1N(Cc1cccc3ccccc13)C(=O)[C@H](CC(=O)N1CCSCC1)C2	none (no result: PPC-1+TRAIL kill, FLuc inh counter, APP 5'UTR act, NF-kB neuron act, FLuc act counter)
CC(=NCc1ccco1)c1c(C)[nH]n(-c2nc3ccccc3s2)c1=O	APP 5'UTR act 152.8
C/C(=N\OCC(=O)Nc1ccccc1C(=O)O)c1cccs1	none
Cc1csc(NC(=O)CSc2nc3[nH]c(=O)cc(O)c3s2)n1	C8 TRAIL sens 58.0 (no result: PPC-1+TRAIL kill, FLuc inh counter, APP 5'UTR act, NF-kB neuron act, FLuc act counter)
O=C(Nc1ccncc1)c1ccc2c(c1)OCCO2	none
c1ccc(-c2cn3nc4c(nc3n2)CCCC4)cc1	FLuc inh counter 86, APP 5'UTR act 148
O=C(Nc1ccc2ccccc2c1)N1CCCN(CCOc2ccccc2)CC1	none (no result: FLuc inh counter, APP 5'UTR act, NF-kB neuron act, FLuc act counter)
CC(=O)Nc1ccc(S(=O)(=O)N2CCCC2C(=O)Nc2ccc3c(c2)OCCO3)cc1 (stereo unspecified)	none
CCC(=O)NCc1ccc2[nH]c(C)cc2c1	none
Cc1cc(C)c(C)c(OCc2nc(-c3cccnc3)no2)c1	none
O=C(Nc1cccc(S(=O)(=O)C(F)F)c1)c1ccc(S(=O)(=O)N2CCCC2)cc1	none
COc1ccc(C(=O)O/N=C(\N)c2ccccc2Cl)cc1OC	C8 TRAIL sens 78.3 (no result: PPC-1+TRAIL kill, FLuc inh counter, APP 5'UTR act, NF-kB neuron act, FLuc act counter)
CC(Oc1ccc(S(=O)(=O)N2CCCC2)cc1[N+](=O)[O-])C(=O)NC1(C#N)CCCCC1 (stereo unspecified)	none (no result: PPC-1+TRAIL kill, FLuc inh counter, APP 5'UTR act, NF-kB neuron act, FLuc act counter)
C[C@@]12C(=O)OC(=O)[C@]1(C)C1CCC2O1	C8 TRAIL sens 64.7 (no result: PPC-1+TRAIL kill, FLuc inh counter, APP 5'UTR act, NF-kB neuron act, FLuc act counter)
N/C(=N\N=C\c1ccc(O)cc1)c1nonc1N	FLuc inh counter 50.8, NF-kB neuron act 5.13
COc1ccccc1Nc1ncc(-c2cccs2)s1	NF-kB neuron act 5.13
O=C(/C=C/c1ccccc1)Nc1scc(-c2ccccc2)c1C(=O)O	FLuc inh counter 74.3
Cc1cccc(OCCN2C(=O)C(=O)c3cccc(C)c32)c1	none (no result: APP 5'UTR act)
COc1ccc2c(c1)nc(N)n2Cc1ccccc1	none
CC(=O)Nc1ccc(/C=N/Nc2nc3ccccc3[nH]2)cc1	C8 TRAIL sens 74.6
O=C(Nc1nc2ccccc2s1)c1c(F)cccc1Cl	none (no result: PPC-1+TRAIL kill, FLuc inh counter, APP 5'UTR act, NF-kB neuron act, FLuc act counter)
